The values that follow come from ChEMBL document CHEMBL1139422, “Design, synthesis and biological evaluation of novel compounds with conjugated structure as anti-tumor agents” (Bioorg Med Chem, 2008).

In one data set the target is Histone deacetylase. The experiment in a line: Inhibition of human recombinant HDAC by fluorimetric assay. Format: protein assay.
For the next data set, the system named is PC-3. The experiment in a line: Antiproliferative activity against human PC3 cells after 48 hrs by MTT assay. Format: functional, cell-based. Conditions: PC-3, 48 h. A digest of the protocol: (§1)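 Cells seeded at 4000/well; compounds (10 mg/mL DMSO stock, diluted in medium) added 24 h after seeding, in duplicate. Incubation 48 h at 37 °C, 5% CO2. MTT (20 µL of 5 mg/mL in PBS) then added for 4 h at 37 °C, and the signal read at 570 nm.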
For orientation: Tetrazolium dyes change colour on reduction, which living cells bring about.

In a further data set the test system is HCT-116. Description: Antiproliferative activity against human HCT116 cells after 48 hrs by MTT assay. Format: functional, cell-based. Conditions: HCT-116, 48 h. A digest of the protocol:
as §1

The species entered for another data set is Homo sapiens. The experiment in a line: Selectivity index, ratio of IC50 for human recombinant HDAC1 to IC50 for human recombinant HDAC4. In short, it runs like this:
(§2)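 Purified recombinant HDAC1 or HDAC4 was incubated with acetylated-lysine Fluor de Lys substrate, with or without inhibitor. Developer was then added to give the fluorophore, and fluorescence was read. IC50 values are means of at least three experiments. SI is IC50(HDAC1)/IC50(HDAC4).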

The next data set has as its system HepG2. Description: Antiproliferative activity against human HepG2 cells after 48 hrs by MTT assay. Format: functional, cell-based. Conditions: HepG2, 48 h. In short, it runs like this:
as §1

The target of a further data set is Histone deacetylase 4 (Homo sapiens, UniProt P56524). Description: Inhibition of human recombinant HDAC4 using Fluor de Lys as substrate by fluorimetric assay. In short, it runs like this:
as §2

Another data set addresses Histone deacetylase 1 (Homo sapiens, UniProt Q13547). The experiment in a line: Inhibition of human recombinant HDAC1 using Fluor de Lys as substrate by fluorimetric assay. A digest of the protocol:
as §2

The test system of data set [1] is U-937. Description: Induction of apoptosis in human U937 cells assessed as caspase 3 activation at 5 uM after 30 hrs by FACS analysis. In kind it is functional, cell-based. A digest of the protocol:
(§3)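 U937 cells were grown in supplemented RPMI at 200,000 cells/mL. Compounds in DMSO were given at 5 µM for 24 h or 30 h, or at 0.5 µM for 28 h. Apoptosis was analysed by FACS. Values are means of independent duplicates.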
On the technique in general: A flow cytometer gives signals particle by particle.

The test system of a further data set is A549. Description: Antiproliferative activity against human A549 cells after 48 hrs by MTT assay. Format: functional, cell-based. To be noted: A549, 48 h. In short, it runs like this:
as §1

The test system of data set [2] is U-937. The experiment in a line: Induction of monocytic differentiation in human U937 cells assessed as CD14 expression at 5 uM after 30 hrs by FACS analysis. Format: functional, cell-based. In short, it runs like this:
(§4)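 U937 cells were grown in RPMI with 10% FCS, 10 mM Hepes and 2 mM glutamine at 200,000 cells/mL. Compounds in DMSO were given for 30 h (5 µM) or 28 h (0.5 µM). Cells were stained for surface antigen for 30 min at 4 °C in the dark, washed, and resuspended in PBS with propidium iodide. PI-positive cells were excluded from the FACS analysis. Values are means of independent quadruplicates.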

Data set [3] concerns U-937. Description: Increase in granulocytic differentiation in human U937 cells assessed as CD11c expression at 5 uM after 30 hrs by FACS analysis. Format: functional, cell-based. A digest of the protocol: as §4
The test system of data set [4] is Plasma. Description: Stability in rat plasma at 100 ug/ml. Format: ADME, cell-free. A digest of the protocol:
(§5)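 Compounds were dissolved in blank rat plasma (1 mg/mL stock) and serially diluted with plasma. Samples were incubated at 37 °C and sampled at several times. Proteins were precipitated with two volumes of acetonitrile and spun at 16,000 rpm for 5 min, and the supernatant was analysed by HPLC.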

Data set [5] deals with Plasma. The experiment in a line: Stability in rat plasma at 25 ug/ml. Format: ADME, cell-free. A digest of the protocol: as §5
Data set [6] can be described thus: Inhibition of HDAC.
Data set [7] deals with U-937. The experiment in a line: Induction of p21waf1/CIP1 expression in human U937 cells after 24 hrs by Western blot analysis. Format: functional, cell-based. In short, it runs like this: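 U937 cells were treated for 24 h. Total protein extracts (50 µg) were run on a 15% polyacrylamide gel and blotted for p21 (1:500), with tubulin as the loading control.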
For orientation: In western blotting, separated proteins are transferred to a membrane and probed.

Data set [8] concerns the target T1, Protein deacetylase HDAC6 (Homo sapiens) (UniProt Q9UBN7).
T1 sequence (whole entry): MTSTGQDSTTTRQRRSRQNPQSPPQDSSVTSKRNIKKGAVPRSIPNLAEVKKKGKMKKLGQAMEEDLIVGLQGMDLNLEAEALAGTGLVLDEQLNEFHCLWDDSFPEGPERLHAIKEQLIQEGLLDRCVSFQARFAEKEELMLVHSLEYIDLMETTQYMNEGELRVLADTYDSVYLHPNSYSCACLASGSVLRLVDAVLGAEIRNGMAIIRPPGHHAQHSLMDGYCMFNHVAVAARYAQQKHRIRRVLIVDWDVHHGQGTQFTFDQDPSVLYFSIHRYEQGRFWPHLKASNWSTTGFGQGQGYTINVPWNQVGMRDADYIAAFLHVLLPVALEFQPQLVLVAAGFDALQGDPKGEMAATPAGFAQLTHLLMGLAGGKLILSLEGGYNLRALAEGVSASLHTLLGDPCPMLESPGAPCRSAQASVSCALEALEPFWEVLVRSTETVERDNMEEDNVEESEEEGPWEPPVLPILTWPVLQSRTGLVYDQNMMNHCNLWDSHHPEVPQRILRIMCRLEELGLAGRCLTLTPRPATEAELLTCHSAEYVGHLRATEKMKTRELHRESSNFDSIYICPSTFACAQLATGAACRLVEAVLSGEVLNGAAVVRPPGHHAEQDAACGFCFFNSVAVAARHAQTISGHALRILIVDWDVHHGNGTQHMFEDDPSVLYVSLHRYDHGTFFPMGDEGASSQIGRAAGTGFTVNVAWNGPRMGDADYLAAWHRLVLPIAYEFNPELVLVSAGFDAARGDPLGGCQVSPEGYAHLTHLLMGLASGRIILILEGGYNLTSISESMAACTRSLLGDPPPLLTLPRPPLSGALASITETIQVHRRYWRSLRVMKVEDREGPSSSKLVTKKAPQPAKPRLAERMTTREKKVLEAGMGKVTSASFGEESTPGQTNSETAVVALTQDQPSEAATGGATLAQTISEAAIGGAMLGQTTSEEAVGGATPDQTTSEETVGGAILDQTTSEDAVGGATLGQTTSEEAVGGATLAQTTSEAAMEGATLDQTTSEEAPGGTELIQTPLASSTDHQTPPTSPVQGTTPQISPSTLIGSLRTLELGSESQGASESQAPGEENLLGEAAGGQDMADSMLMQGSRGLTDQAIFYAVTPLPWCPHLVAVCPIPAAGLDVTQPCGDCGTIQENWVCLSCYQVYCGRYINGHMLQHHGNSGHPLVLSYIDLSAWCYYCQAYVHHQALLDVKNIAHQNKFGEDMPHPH
Description: Inhibition of HDAC6 in human U937 cells assessed as induction of alpha-tubulin acetylation after 24 hrs by Western blot analysis. In kind it is cell-based. Conditions: U-937. A digest of the protocol:
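U937 cells were treated for 24 h. Total protein extract (50 µg) was run on a 10% polyacrylamide gel and blotted for acetylated α-tubulin (1:500), with total ERK as the loading control.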

Data set [9] has as its system U-937. Description: Cell cycle arrest in human U937 cells assessed as accumulation at G1 phase at 5 uM after 24 hrs by flow cytometry. In kind it is functional, cell-based. A digest of the protocol: (§6)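 U937 cells were grown in RPMI with 10% FCS, penicillin/streptomycin, amphotericin-B, 10 mM Hepes and 2 mM glutamine, and held at 200,000 cells/mL. Cells were treated 24 h with compounds in DMSO. 2.5×10^5 cells were resuspended in hypotonic buffer (0.1% Triton X-100, 0.1% sodium citrate, 50 µg/mL PI, RNase A) for 30 min in the dark, then analysed by flow cytometry. Values are means of independent duplicates.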

Data set [10] deals with U-937. The experiment in a line: Induction of apoptosis in human U937 cells assessed as caspase 3 activation at 5 uM after 24 hrs by FACS analysis. Format: functional, cell-based. A digest of the protocol:
as §3

The subject of data set [11] is U-937. The experiment in a line: Increase in granulocytic differentiation in human U937 cells assessed as CD11c expression at 0.5 uM after 28 hrs by FACS analysis. Format: functional, cell-based. In short, it runs like this: as §4
In data set [12] the test system is U-937. The experiment in a line: Induction of apoptosis in human U937 cells assessed as caspase 3 activation at 0.5 uM after 28 hrs by FACS analysis. In kind it is functional, cell-based. A digest of the protocol: as §3
The test system of data set [13] is U-937. The experiment in a line: Cell cycle arrest in human U937 cells assessed as accumulation at S phase at 5 uM after 24 hrs by flow cytometry. In kind it is functional, cell-based. A digest of the protocol:
as §6

A further data set concerns Zea mays. Description: Selectivity for maize histone deacetylase 1A over maize histone deacetylase 1B.

Activity calls are given as the source filed them. The calls are words filed in the database; no cut-off is given here.

Histone deacetylase 4, sequence (P56524 whole entry): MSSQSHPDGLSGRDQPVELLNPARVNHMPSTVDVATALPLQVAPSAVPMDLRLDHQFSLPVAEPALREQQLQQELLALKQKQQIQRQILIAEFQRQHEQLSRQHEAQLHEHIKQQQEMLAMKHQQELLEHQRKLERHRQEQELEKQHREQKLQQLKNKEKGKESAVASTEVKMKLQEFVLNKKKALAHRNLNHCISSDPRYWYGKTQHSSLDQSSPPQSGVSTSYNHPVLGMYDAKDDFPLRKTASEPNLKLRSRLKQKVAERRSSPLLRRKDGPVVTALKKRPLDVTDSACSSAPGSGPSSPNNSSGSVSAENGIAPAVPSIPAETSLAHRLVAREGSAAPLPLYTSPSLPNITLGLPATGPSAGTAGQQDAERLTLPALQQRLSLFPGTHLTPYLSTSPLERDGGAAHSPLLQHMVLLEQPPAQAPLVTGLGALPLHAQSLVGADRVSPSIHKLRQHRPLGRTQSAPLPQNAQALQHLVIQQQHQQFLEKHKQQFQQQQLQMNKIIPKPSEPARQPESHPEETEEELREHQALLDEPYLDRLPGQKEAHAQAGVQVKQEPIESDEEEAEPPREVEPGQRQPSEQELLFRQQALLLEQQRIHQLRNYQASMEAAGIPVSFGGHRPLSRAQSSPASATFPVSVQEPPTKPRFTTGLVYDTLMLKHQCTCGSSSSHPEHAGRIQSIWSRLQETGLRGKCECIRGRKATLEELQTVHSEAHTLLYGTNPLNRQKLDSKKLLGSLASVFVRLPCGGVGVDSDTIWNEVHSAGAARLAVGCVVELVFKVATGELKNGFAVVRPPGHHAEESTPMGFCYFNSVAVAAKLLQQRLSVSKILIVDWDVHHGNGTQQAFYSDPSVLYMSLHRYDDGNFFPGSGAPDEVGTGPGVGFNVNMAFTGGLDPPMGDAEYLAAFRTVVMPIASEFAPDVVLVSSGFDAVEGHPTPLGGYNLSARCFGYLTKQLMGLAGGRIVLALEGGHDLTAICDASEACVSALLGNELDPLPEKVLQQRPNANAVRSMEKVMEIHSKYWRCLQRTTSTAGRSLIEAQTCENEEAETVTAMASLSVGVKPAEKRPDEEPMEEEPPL
Histone deacetylase 1, sequence (Q13547 whole entry): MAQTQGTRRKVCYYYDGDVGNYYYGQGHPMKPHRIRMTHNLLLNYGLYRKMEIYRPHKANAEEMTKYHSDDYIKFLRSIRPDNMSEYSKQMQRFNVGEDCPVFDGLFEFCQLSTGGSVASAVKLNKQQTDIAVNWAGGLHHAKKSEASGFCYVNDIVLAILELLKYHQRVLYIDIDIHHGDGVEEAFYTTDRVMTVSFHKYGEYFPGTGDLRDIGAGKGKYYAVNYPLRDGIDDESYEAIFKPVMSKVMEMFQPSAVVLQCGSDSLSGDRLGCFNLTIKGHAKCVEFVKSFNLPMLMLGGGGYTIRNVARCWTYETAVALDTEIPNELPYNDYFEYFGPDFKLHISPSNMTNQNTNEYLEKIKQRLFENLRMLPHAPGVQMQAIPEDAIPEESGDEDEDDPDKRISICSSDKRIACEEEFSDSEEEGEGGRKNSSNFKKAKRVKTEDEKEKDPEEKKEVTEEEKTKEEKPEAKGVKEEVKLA

As a reminder, the IC50 is the concentration that gives 50% inhibition. As for `O=C(CCCCCCC(=O)Nc1ccccc1C(=O)NO)Nc1ccccc1`, the concentration for half-maximal inhibition (IC50) was found to be 0.042 µM on Histone deacetylase; 8.17 µM in the data set on PC-3; 2.69 µM with HCT-116; 63.5 µM in the data set on HepG2; 0.55 µM at Histone deacetylase 4; 0.59 µM on Histone deacetylase 1. In the data set listed under Homo sapiens, the Ratio IC50 amounted to 1.01.
In the case of `O=C(NO)c1ccc(/C=C/c2ccccc2)o1`, the IC50 is 40.4 µM with PC-3; 2.49 µM in the data set on HCT-116; 32.5 µM with A549; 12.8 µM with HepG2; 47.2 µM on Histone deacetylase 4; 49.1 µM at Histone deacetylase 1. The outcome with U-937 [1] and with U-937 [3] was Active. Also, in the data set listed under Homo sapiens, the Ratio IC50 was 1.04. The outcome with U-937 [2] was inactive. Moreover, the Stability result in the data set with Plasma [4] and in the data set with Plasma [5] was “Stable” each time.
In [6], `O=C(/C=C/C=C/C=C/c1ccccc1)NO` returned an IC50 of 1.8 µM.
Take `O=C(/C=C/c1ccc(/C=C/C(=O)c2ccc3ccccc3c2)o1)NO`: the IC50 was 0.63 µM at Histone deacetylase; 15.1 µM with PC-3; 2.22 µM in the data set with HCT-116; 29.4 µM in the data set with A549; 9.93 µM in the data set on HepG2; 4.38 µM at Histone deacetylase 4. Also, the IC50 on Histone deacetylase 1 was determined as 3.77 µM. The Ratio IC50 in the data set filed under Homo sapiens came to 0.9. Besides, the outcome (in the data set on U-937 [7]; in [8]; in the data set with U-937 [9]; with U-937 [10]) was Active.
Turning to `COc1cc(/C=C/c2ccc(C(=O)NO)o2)ccc1OCc1ccccc1`, the IC50 worked out at 1.89 µM on Histone deacetylase; 1.2 µM in the data set on PC-3; 50.3 µM in the data set with A549; 30.9 µM with HepG2; 10.2 µM on Histone deacetylase 4; 13.4 µM on Histone deacetylase 1. Moreover, the result in the data set with U-937 [11] and with U-937 [12] was Active. For the same compound, the Ratio IC50 in the data set listed under Homo sapiens worked out at 1.3.
As for `CN(C)c1ccc(/C=C/c2ccc(C(=O)NO)o2)cc1`, the IC50 in the data set with PC-3 is 3.2 µM; in the data set on A549, 46.3 µM; in the data set on HepG2 it was 31.7 µM; at Histone deacetylase 4 it was 50.6 µM; at Histone deacetylase 1, 49.1 µM. For the same compound, the outcome in the data set on U-937 [11] and with U-937 [7] was Active. Moreover, the Ratio IC50 in the data set listed under Homo sapiens stood at 0.97.
With `O=C(/C=C/c1ccc(/C=C/C(=O)c2ccccc2)o1)NO`, the outcome (with U-937 [13]; in the data set on U-937 [7]; in data set [8]) was Active. Further, the IC50 was determined as 13.3 µM in the data set on PC-3; 2.89 µM in the data set with HCT-116; 20.2 µM with A549; 12.1 µM in the data set with HepG2; 22.8 µM at Histone deacetylase 4; 11.5 µM on Histone deacetylase 1. The Ratio IC50 in the data set listed under Homo sapiens was 0.5. The Stability entry with Plasma [4] and in the data set with Plasma [5] was “Stable” in each case.
`Cn1cc(/C=C/C(=O)c2cccc(F)c2)cc1/C=C/C(=O)NO`: the Selectivity ratio in the data set with Zea mays was 176.
As for `O=C(NO)c1ccc(/C=C/c2ccc(O)cc2)o1`, the IC50 in the data set on PC-3 is 21.8 µM; in the data set with HCT-116, 2.73 µM; with A549 it was 86.4 µM; in the data set with HepG2, 20.9 µM; on Histone deacetylase 4 it was 57.1 µM; at Histone deacetylase 1 it was 43.1 µM. The result in the data set with U-937 [1] and with U-937 [3] was Active. For the same compound, the Ratio IC50 in the data set listed under Homo sapiens stood at 0.76. The result with U-937 [2] was inactive.
